ChEMBL document CHEMBL1134494, “2-Amino-6-arylsulfonylbenzonitriles as non-nucleoside reverse transcriptase inhibitors of HIV-1” (J Med Chem, 2001)

These compounds were tested against Human immunodeficiency virus type 1 reverse transcriptase (Human immunodeficiency virus 1, UniProt Q72547) (assay: Inhibitory activity against HIV-1 reverse transcriptase). Conditions: not given.
Procedure, shortened: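 Recombinant HIV RT at 1 nM was combined with 40 nM Eu-chelate-labeled biotinylated DNA primer/RNA template and 100 nM Cy5-dUTP. Reactions were started with enzyme.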

Point of comparison: `N#Cc1c(N)cccc1S(=O)(=O)c1ccccc1F`, IC50 5 µM. Against it:
- COc1ccccc1[S+]([O-])c1cccc(N)c1C#N (stereo not given) — 2.4-fold higher, 12 µM
- COc1cc(C)cc(Sc2cccc(N)c2C#N)c1 — 36-fold lower, 0.14 µM
- Cc1ccccc1[S+]([O-])c1cccc(N)c1C#N (stereo not given) — higher, > 21 µM
- N#Cc1c(N)cccc1Sc1ccccc1Cl — within 1.5-fold, 7.2 µM
- COc1cccc([S+]([O-])c2cccc(N)c2C#N)c1 (stereo not given) — 3.8-fold higher, 19 µM
- COc1cc([S+]([O-])c2cccc(N)c2C#N)cc(C(F)(F)F)c1 (stereo not given) — 5.6-fold lower, 0.9 µM
- COc1cc(Sc2cccc(N)c2C#N)cc(C(F)(F)F)c1 — 2.6-fold higher, 13 µM
- Cc1cccc(S(=O)(=O)c2cccc(N)c2C#N)c1 — 25-fold lower, 0.2 µM
- N#Cc1cccc(Sc2cccc(N)c2C#N)c1 — 4.5-fold lower, 1.1 µM
- N#Cc1c(N)cccc1S(=O)(=O)c1ccc2ccccc2c1 — 170-fold lower, 0.03 µM
- O=[N+]([O-])c1ccccc1Sc1ccccc1[N+](=O)[O-] — higher, > 20 µM
- N#Cc1c(N)cccc1[S+]([O-])c1ccc(Br)cc1 (stereo not given) — higher, > 21 µM
- N#Cc1c(N)cccc1Sc1ccccc1Br — higher, > 21 µM
- Cc1ccccc1S(=O)(=O)c1cccc(N)c1C#N — within 1.5-fold, 4.5 µM
- N#Cc1c(N)cccc1S(=O)(=O)c1ccccc1Cl — within 1.5-fold, 5.9 µM
- N#Cc1c(N)cccc1Sc1ccccc1 — 1.7-fold higher, 8.7 µM
- COc1ccccc1S(=O)(=O)c1cccc(N)c1C#N — 3.6-fold lower, 1.4 µM
- N#Cc1ccccc1[S+]([O-])c1cccc(N)c1C#N (stereo not given) — 2-fold higher, 9.9 µM
- O=[N+]([O-])c1ccccc1S(=O)(=O)c1ccccc1[N+](=O)[O-] — 2.8-fold higher, 14 µM
- N#Cc1ccccc1S(=O)(=O)c1cccc(N)c1C#N — within 1.5-fold, 6 µM
- Cc1cc(Cl)cc([S+]([O-])c2cccc(N)c2C#N)c1 (stereo not given) — 9.6-fold lower, 0.52 µM
- O=[N+]([O-])c1ccccc1S(=O)(=O)c1ccccc1 — 3.2-fold higher, 16 µM
- N#Cc1c(N)cccc1[S+]([O-])c1cccc(Br)c1 (stereo not given) — within 1.5-fold, 4.8 µM

These compounds were tested on MT4 (assay: Cell culture cytotoxicity against MT-4 cells.). Conditions: Homo sapiens.
Format: functional, cell-based
Procedure, shortened: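 MT4 cells were exposed to compound in parallel with the 5-day HIV-1 strain 3B cytopathic-effect assay. Compound-induced cytotoxicity is reported as the cell culture cytotoxicity IC50 (CCIC50).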

Point of comparison: `N#Cc1c(N)cccc1Sc1ccccc1Cl`, IC50 33 µM. Against it:
- COc1ccccc1[S+]([O-])c1cccc(N)c1C#N (stereo not given) — higher, > 200 µM
- COc1cc(C)cc(Sc2cccc(N)c2C#N)c1 — 3.3-fold lower, 10 µM
- Cc1ccccc1[S+]([O-])c1cccc(N)c1C#N (stereo not given) — higher, > 200 µM
- COc1cccc([S+]([O-])c2cccc(N)c2C#N)c1 (stereo not given) — higher, > 80 µM
- COc1cc([S+]([O-])c2cccc(N)c2C#N)cc(C(F)(F)F)c1 (stereo not given) — 3.3-fold higher, 108 µM
- COc1cc(Sc2cccc(N)c2C#N)cc(C(F)(F)F)c1 — 3.7-fold lower, 9 µM
- Cc1cccc(S(=O)(=O)c2cccc(N)c2C#N)c1 — 5.4-fold higher, 179 µM
- N#Cc1c(F)cccc1S(=O)(=O)c1cc(Cl)cc(Cl)c1 — 5.7-fold higher, 188 µM
- CCCOc1cc(C)cc(S(=O)(=O)c2cccc(N)c2C#N)c1 — 3-fold lower, 11 µM
- N#Cc1cccc(Sc2cccc(N)c2C#N)c1 — 2.4-fold higher, 80 µM
- CCCCNc1cccc(S(=O)(=O)c2cc(C)cc(C)c2)c1C#N — higher, > 200 µM
- N#Cc1c(N)cccc1S(=O)(=O)c1ccc2ccccc2c1 — higher, > 200 µM
- O=[N+]([O-])c1ccccc1Sc1ccccc1[N+](=O)[O-] — higher, > 200 µM
- N#Cc1c(N)cccc1[S+]([O-])c1ccc(Br)cc1 (stereo not given) — higher, > 200 µM
- N#Cc1c(N)cccc1Sc1ccccc1Br — within 1.5-fold, 41 µM
- Cc1ccccc1S(=O)(=O)c1cccc(N)c1C#N — higher, > 200 µM
- N#Cc1c(N)cccc1S(=O)(=O)c1ccccc1Cl — higher, > 200 µM
- N#Cc1c(N)cccc1Sc1ccccc1 — 5.1-fold higher, 168 µM
- COc1ccccc1S(=O)(=O)c1cccc(N)c1C#N — 4.4-fold higher, 146 µM
- N#Cc1c(N)cccc1S(=O)(=O)c1ccccc1F — 1.7-fold higher, 57 µM
- N#Cc1ccccc1[S+]([O-])c1cccc(N)c1C#N (stereo not given) — higher, > 200 µM
- N#Cc1ccccc1S(=O)(=O)c1cccc(N)c1C#N — higher, > 200 µM
- Cc1cc(Cl)cc([S+]([O-])c2cccc(N)c2C#N)c1 (stereo not given) — higher, > 200 µM
- N#Cc1c(N)cccc1S(=O)(=O)c1cccc(F)c1 — higher, > 200 µM
- Cc1cc(O)cc(S(=O)(=O)c2cccc(N)c2C#N)c1 — 5.1-fold higher, 167 µM
- N#Cc1c(N)cccc1S(=O)(=O)c1ccc(Cl)cc1 — not separable, > 5 µM
- Cc1cc(C)cc(S(=O)(=O)c2cccc(NC3CCCCC3)c2C#N)c1 — higher, > 200 µM
- CCOc1cc(C)cc(S(=O)(=O)c2cccc(N)c2C#N)c1 — 3.7-fold lower, 9 µM
- Cc1cc(C)cc(S(=O)(=O)c2cccc(F)c2C#N)c1 — higher, > 200 µM
- COc1cc(C)cc(S(=O)(=O)c2cccc(F)c2C#N)c1 — 4.1-fold lower, 8 µM
- Nc1cccc(S(=O)(=O)c2ccccc2)c1 — higher, > 50 µM

These compounds were tested on Human immunodeficiency virus 1 (assay: Antiviral activity against HIV-1 infected human MT-4 cells.). Conditions: Human immunodeficiency virus 1, MT4.
Format: functional, organism-based
Procedure, shortened: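 HTLV-1-transformed MT4 cells were infected with HIV-1 strain 3B at 100× the amount giving a 50% drop in cell growth. They were cultured 5 days with a range of compound concentrations. IC50 is the concentration restoring 50% of infected-cell growth (cytopathic effect) relative to uninfected MT4 controls.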

Point of comparison: `N#Cc1c(N)cccc1Sc1ccccc1Br`, IC50 30 µM. Against it:
- COc1ccccc1[S+]([O-])c1cccc(N)c1C#N (stereo not given) — 6.2-fold lower, 4.8 µM
- COc1cc(C)cc(Sc2cccc(N)c2C#N)c1 — 15-fold lower, 2 µM
- Cc1ccccc1[S+]([O-])c1cccc(N)c1C#N (stereo not given) — 3.1-fold higher, 93 µM
- N#Cc1c(N)cccc1Sc1ccccc1Cl — 7.3-fold lower, 4.1 µM
- COc1cccc([S+]([O-])c2cccc(N)c2C#N)c1 (stereo not given) — 1.9-fold lower, 16 µM
- COc1cc([S+]([O-])c2cccc(N)c2C#N)cc(C(F)(F)F)c1 (stereo not given) — 14-fold lower, 2.07 µM
- COc1cc(Sc2cccc(N)c2C#N)cc(C(F)(F)F)c1 — 5.9-fold lower, 5.1 µM
- Cc1cccc(S(=O)(=O)c2cccc(N)c2C#N)c1 — 75-fold lower, 0.4 µM
- N#Cc1c(F)cccc1S(=O)(=O)c1cc(Cl)cc(Cl)c1 — within 1.5-fold, 42 µM
- CCCOc1cc(C)cc(S(=O)(=O)c2cccc(N)c2C#N)c1 — 500-fold lower, 0.06 µM
- N#Cc1cccc(Sc2cccc(N)c2C#N)c1 — 17-fold lower, 1.73 µM
- CCCCNc1cccc(S(=O)(=O)c2cc(C)cc(C)c2)c1C#N — not separable, > 12 µM
- N#Cc1c(N)cccc1S(=O)(=O)c1ccc2ccccc2c1 — 600-fold lower, 0.05 µM
- O=[N+]([O-])c1ccccc1Sc1ccccc1[N+](=O)[O-] — 3.1-fold higher, 93.5 µM
- N#Cc1c(N)cccc1[S+]([O-])c1ccc(Br)cc1 (stereo not given) — within 1.5-fold, 20.2 µM
- Cc1ccccc1S(=O)(=O)c1cccc(N)c1C#N — 13-fold lower, 2.3 µM
- N#Cc1c(N)cccc1S(=O)(=O)c1ccccc1Cl — 7.3-fold lower, 4.1 µM
- N#Cc1c(N)cccc1Sc1ccccc1 — 2.1-fold lower, 14.6 µM
- COc1ccccc1S(=O)(=O)c1cccc(N)c1C#N — 50-fold lower, 0.6 µM
- N#Cc1c(N)cccc1S(=O)(=O)c1ccccc1F — 10-fold lower, 3 µM
- N#Cc1ccccc1[S+]([O-])c1cccc(N)c1C#N (stereo not given) — 7.7-fold lower, 3.9 µM
- N#Cc1ccccc1S(=O)(=O)c1cccc(N)c1C#N — 5.6-fold lower, 5.4 µM
- Cc1cc(Cl)cc([S+]([O-])c2cccc(N)c2C#N)c1 (stereo not given) — 94-fold lower, 0.32 µM
- N#Cc1c(N)cccc1S(=O)(=O)c1cccc(F)c1 — 10-fold lower, 3 µM
- O=[N+]([O-])c1ccccc1S(=O)(=O)c1ccccc1 — 14-fold lower, 2.2 µM
- Cc1cc(O)cc(S(=O)(=O)c2cccc(N)c2C#N)c1 — 70-fold lower, 0.43 µM
- N#Cc1c(N)cccc1S(=O)(=O)c1ccc(Cl)cc1 — 10-fold lower, 3 µM
- N#Cc1c(N)cccc1[S+]([O-])c1cccc(Br)c1 (stereo not given) — 380-fold lower, 0.08 µM
- Cc1cc(C)cc(S(=O)(=O)c2cccc(NC3CCCCC3)c2C#N)c1 — higher, > 200 µM
- CCOc1cc(C)cc(S(=O)(=O)c2cccc(N)c2C#N)c1 — 500-fold lower, 0.06 µM
- Cc1cc(C)cc(S(=O)(=O)c2cccc(F)c2C#N)c1 — 20-fold lower, 1.5 µM
- COc1cc(C)cc(S(=O)(=O)c2cccc(F)c2C#N)c1 — 1.7-fold higher, 51 µM
- Nc1cccc(S(=O)(=O)c2ccccc2)c1 — higher, > 50 µM
